Where “and” joins values, the source holds several entries; their conditions need not be identical. Equal values may be shown once.
T1: Ctf4CTD (yeast Ctf4 amino acids 471 to 927) (S. cerevisiae, UniProt Q01454 471-927)
T1 sequence: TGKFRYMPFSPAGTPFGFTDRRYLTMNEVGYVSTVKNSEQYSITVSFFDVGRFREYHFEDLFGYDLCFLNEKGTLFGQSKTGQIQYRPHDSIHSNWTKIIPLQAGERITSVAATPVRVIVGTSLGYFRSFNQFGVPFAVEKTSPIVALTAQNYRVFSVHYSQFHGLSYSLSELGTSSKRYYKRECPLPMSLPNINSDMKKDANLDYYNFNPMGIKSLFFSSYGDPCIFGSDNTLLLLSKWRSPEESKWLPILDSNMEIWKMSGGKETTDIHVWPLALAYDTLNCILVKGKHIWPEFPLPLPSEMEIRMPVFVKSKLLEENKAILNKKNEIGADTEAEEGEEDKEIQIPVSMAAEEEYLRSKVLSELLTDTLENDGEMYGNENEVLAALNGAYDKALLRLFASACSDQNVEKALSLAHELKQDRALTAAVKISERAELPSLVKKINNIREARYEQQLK

T2: GINSPsf1ΔC (Strep III-tagged, for electron microscopy) (S. cerevisiae, UniProt Q12146 1-194; Q12488 1-164; P40359 1-213; Q03406 1-294)
T2 sequence 1: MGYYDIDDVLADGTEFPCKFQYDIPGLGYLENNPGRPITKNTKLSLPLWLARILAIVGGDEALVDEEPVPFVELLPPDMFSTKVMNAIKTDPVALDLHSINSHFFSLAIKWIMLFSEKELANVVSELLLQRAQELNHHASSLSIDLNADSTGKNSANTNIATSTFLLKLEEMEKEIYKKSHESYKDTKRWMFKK
T2 sequence 2: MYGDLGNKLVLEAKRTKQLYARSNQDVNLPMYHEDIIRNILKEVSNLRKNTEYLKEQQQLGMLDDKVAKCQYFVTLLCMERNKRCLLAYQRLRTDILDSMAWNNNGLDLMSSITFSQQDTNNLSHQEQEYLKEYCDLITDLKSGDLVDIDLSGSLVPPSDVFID
T2 sequence 3: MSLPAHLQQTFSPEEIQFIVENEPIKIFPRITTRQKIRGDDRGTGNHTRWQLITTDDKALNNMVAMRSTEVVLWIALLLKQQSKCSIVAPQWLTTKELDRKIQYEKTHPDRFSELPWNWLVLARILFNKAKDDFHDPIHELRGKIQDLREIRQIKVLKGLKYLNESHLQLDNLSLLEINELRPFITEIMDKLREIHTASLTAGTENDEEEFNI
T2 sequence 4: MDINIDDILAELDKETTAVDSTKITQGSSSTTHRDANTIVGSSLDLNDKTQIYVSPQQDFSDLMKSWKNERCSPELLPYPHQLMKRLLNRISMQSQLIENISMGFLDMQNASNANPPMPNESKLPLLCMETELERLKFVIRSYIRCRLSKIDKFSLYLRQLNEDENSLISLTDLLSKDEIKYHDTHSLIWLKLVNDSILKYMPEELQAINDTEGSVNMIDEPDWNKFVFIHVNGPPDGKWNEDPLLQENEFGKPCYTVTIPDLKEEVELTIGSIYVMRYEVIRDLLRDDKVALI

B1: Pol1NTD (Pol1-NTD-ProteinA: N-terminal region of Pol1, residues 1 to 351, fused to Protein A) (domain or fragment)
chain: MSSKSEKLEKLRKLQAARNGTSIDDYEGDESDGDRIYDEIDEKEYRARKRQELLHDDFVVDDDGVGYVDRGVEEDWREVDNSSSDEDTGNLASKDSKRKKNIKREKDHQITDMLRTQHSKSTLLAHAKKSQKKSIPIDNFDDILGEFESGEVEKPNILLPSKLRENLNSSPTSEFKSSIKRVNGNDESSHDAGISKKVKIDPDSSTDKYLEIESSPLKLQSRKLRYANDVQDLLDDVENSPVVATKRQNVLQDTLLANPPSAQSLADEEDDEDSDEDIILKRRTMRSVTTTRRVNIDSRSNPSTSPFVTAPGTPIGIKGLTPSKSLQSNTDVATLAVNVKKEDVVDPETDT
B2: Ctf4 N-terminal deletion (Ctf4CTD, aa 461-927) (domain or fragment)
chain: THSFPISLANTGKFRYMPFSPAGTPFGFTDRRYLTMNEVGYVSTVKNSEQYSITVSFFDVGRFREYHFEDLFGYDLCFLNEKGTLFGQSKTGQIQYRPHDSIHSNWTKIIPLQAGERITSVAATPVRVIVGTSLGYFRSFNQFGVPFAVEKTSPIVALTAQNYRVFSVHYSQFHGLSYSLSELGTSSKRYYKRECPLPMSLPNINSDMKKDANLDYYNFNPMGIKSLFFSSYGDPCIFGSDNTLLLLSKWRSPEESKWLPILDSNMEIWKMSGGKETTDIHVWPLALAYDTLNCILVKGKHIWPEFPLPLPSEMEIRMPVFVKSKLLEENKAILNKKNEIGADTEAEEGEEDKEIQIPVSMAAEEEYLRSKVLSELLTDTLENDGEMYGNENEVLAALNGAYDKALLRLFASACSDQNVEKALSLAHELKQDRALTAAVKISERAELPSLVKKINNIREARYEQQLK
B3: Ctf4: full-length yeast Ctf4 protein (protein)
chain: MVSVIDKLVFDFGGKTLVSLAPDNNTLCVANKNGLTKILKTNNPEEEPETLDSSKLVSSIKCYSNSHFLMTTMQGDALRYNIDSSQEELLARFALPLRDCCVIHSGKMAVFGGDDLELILLELDDETHKKHAIKIDEQVSQISYNSQMNILAVSMINGKVQIFSLTSTIPNKVHELNDYIVANSYDDTHRDKILSNMMDDIDKDNDNDLSETADPDENNVADPEFCAANRICTRVAWHPKGLHFALPCADDTVKIFSIKGYSLQKTLSTNLSSTKAHFIDLQFDPLRGTYIAAVDLNNKLTVWNWETSEIHYTREFKRKITNIAWKIQADSKTLDLVLGTWSGSIAIVQNLAESVVSNIPDQSVAESSTKHGLFVDSESDLENLEGNDDINKSDKLFSDITQEANAEDVFTQTHDGPSGLSEKRKYNFEDEEDFIDDDDGAGYISGKKPHNEHSYSRVHKTHSFPISLANTGKFRYMPFSPAGTPFGFTDRRYLTMNEVGYVSTVKNSEQYSITVSFFDVGRFREYHFEDLFGYDLCFLNEKGTLFGQSKTGQIQYRPHDSIHSNWTKIIPLQAGERITSVAATPVRVIVGTSLGYFRSFNQFGVPFAVEKTSPIVALTAQNYRVFSVHYSQFHGLSYSLSELGTSSKRYYKRECPLPMSLPNINSDMKKDANLDYYNFNPMGIKSLFFSSYGDPCIFGSDNTLLLLSKWRSPEESKWLPILDSNMEIWKMSGGKETTDIHVWPLALAYDTLNCILVKGKHIWPEFPLPLPSEMEIRMPVFVKSKLLEENKAILNKKNEIGADTEAEEGEEDKEIQIPVSMAAEEEYLRSKVLSELLTDTLENDGEMYGNENEVLAALNGAYDKALLRLFASACSDQNVEKALSLAHELKQDRALTAAVKISERAELPSLVKKINNIREARYEQQLK

Columns and labels:
[1] = tested on: Ctf4CTD; assay: Fluorescence polarization; assay type: binding, yeast (S. cerevisiae); settings: fluorescence anisotropy, 25°C, 20 mM HEPES pH 7.2, 140 mM KCl, 5% (w/v) glycerol; 40 nM (Sld5) or 50 nM (Pol1) fluorescein-labeled peptide; mean of three independent experiments
[2] = tested on: Ctf4CTD; assay: X-ray crystallography of Ctf4CTD crystals soaked with peptide; assay type: binding, yeast (S. cerevisiae); settings: soaked 24 hours at 19 °C
[3] = target: T1, Ctf4CTD (yeast Ctf4 amino acids 471 to …); assay: pull-down
[4] = target: T1, Ctf4CTD (yeast Ctf4 amino acids 471 to …); assay: native MS
[5] = tested on: Ctf4CTD trimer; assay: Single-particle electron microscopy of Ctf4CTD complexes; assay type: binding, yeast (S. cerevisiae)
[6] = target: B2; assay: negative-stain single-particle electron microscopy
[7] = target: the molecule itself; assay: negative-stain single-particle electron microscopy
[8] = target: T2, GINSPsf1ΔC (Strep III-tagged, for …); assay: negative-stain single-particle electron microscopy
[9] = tested on: CMG helicase; settings: yeast cells; cited from earlier work
[10] = Multi-angle laser scattering; assay type: physicochemical, yeast (S. cerevisiae); settings: size exclusion chromatography - MALS
How it was run: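 Recombinant His-tagged full-length yeast Ctf4, expressed in E. coli BL21(DE3)-CodonPlus (1 mM IPTG, 37°C, 2 h), purified by Ni-NTA, Mono Q ion exchange and Superdex 200 gel filtration. About 100 μg loaded onto an HPLC size-exclusion column equilibrated in 150 mM NaCl, 20 mM Tris pH 8.0, 1 mM DTT. Eluate read by 8-angle light scattering and refractive index detectors.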

With “1- MDINIDDILAELDKETTAV -19 [Ctf4-binding sequence of Sld5]” as the molecule, how does the “tighter association with Ctf4 compared to Pol1 (fold)” value [1] read?
Its value is ~ 5 fold.

With 137-IDNFDDILGEFES-149 [Pol1 peptide] as the molecule, how does the “occupancy of binding sites in Ctf4CTD trimer crystal” value ([2]; open crystal form) read?
Its value is “occupies each of the two binding sites available in this crystal form”.

What about the “conformational change in helical domain of Ctf4CTD on binding” value [2] of the same molecule?
The value was “does not induce an appreciable conformational change in the helical domain of Ctf4CTD”.

With MDINIDDILAELDKETTAV [Sld5] as the molecule, how does the “mode of interaction with Ctf4” value ([2]; compared with Ctf4-binding motif of Pol1) read?
The value was “near-identical mode of interaction”.

Does MDINIDDILAELDKETTAVD (domain or fragment) [GST-Sld5 (residues 1 to 20)] bind [3]?
Result: binds

Does MDINIDDILAEADKETTAVD (domain or fragment) [GST-Sld5 (1-20) L12A] bind [3]?
Result: binds

Does MDINIDAILAELDKETTAVD (domain or fragment) [GST-Sld5 (1-20) D7A] bind [3]?
Result: binds

Which “stoichiometry N” value [4] does the source give for IDNFDDILGEFES [Pol1 peptide 137-IDNFDDILGEFES-149] here?
Its value is 1 peptides per Ctf4CTD trimer and 2 peptides per Ctf4CTD trimer and 3 peptides per Ctf4CTD trimer.

Which “stoichiometry N” value [4] does the source give for MDINIDDILAELDKETTAV [Sld5 peptide 1-MDINIDDILAELDKETTAV-19] here?
Its value is 1 peptides per Ctf4CTD trimer and 2 peptides per Ctf4CTD trimer and 3 peptides per Ctf4CTD trimer.

Which results are given for B1?
Ctf4CTD - GINS - Pol1NTD complexes observed ([5]; reconstituted hetero-assemblies, Pol1 residues 1 to 351 fused to Protein A): varied stoichiometries, with partial or full occupancy of the Ctf4 trimer; Ctf4CTD - Pol1NTD complex observed ([5]; reference-free class averages, box size 448 Å): ring-shaped core linked to one mobile globular density; binding result [6]: binds

Which “stoichiometry N” value [7] does the source give for B2 here?
The value was 3.

Does B2 bind [8]?
Result: binds

With B3 as the molecule, how does the “salt concentration resisted by association of Ctf4 with CMG” value [9] read?
Its value is ≥ 700 mM.

What about the “oligomeric state in solution (MALS)” value [10] of the same molecule?
Its value is “stable homotrimers in solution”.

And the “oligomeric state in solution (MALS)” value ([10]; listed as full-length Ctf4)?
Its value is “stable trimer in solution”.
